Assay results: ChEMBL document CHEMBL1137710, “Synthesis and in vitro antitumor activity of new quinoxaline derivatives” (2009)

Columns and labels:
Format in all cases: functional
[1] = tested on: SF-268; assay: Anticancer activity against human SF268 cells assessed as cell growth at 100 uM after 48 hrs by sulforhodamine B assay; settings: SF-268, 48 h, read-out: Activity
[2] = tested on: BT-549; assay: Growth inhibition of human BT549 cells after 48 hrs by sulforhodamine B assay; settings: BT-549, 48 h
Method in brief: (§1)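 NCI 60-human-tumor-cell-line panel, with compounds tested over a 5-log dose range. Values are taken from dose-response curves as log10 molar concentrations: GI50 is 50% net growth inhibition, TGI is total growth inhibition, and LC50 is 50% net cell death.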

[3] = tested on: A498; assay: Growth inhibition of human A498 cells after 48 hrs by sulforhodamine B assay; settings: A498, 48 h; method in brief: as §1
[4] = tested on: NCI-H460; assay: Growth inhibition of human NCI-H460 cells after 48 hrs by sulforhodamine B assay; settings: NCI-H460, 48 h; method in brief: as §1
[5] = tested on: CCRF-CEM; assay: Growth inhibition of human CCRF-CEM cells after 48 hrs by sulforhodamine B assay; method in brief: as §1
[6] = tested on: Malme-3M; assay: Growth inhibition of human MALME-3M cells after 48 hrs by sulforhodamine B assay; method in brief: as §1
[7] = tested on: HT-29; assay: Growth inhibition of human HT-29 cells after 48 hrs by sulforhodamine B assay; settings: HT-29, 48 h; method in brief: as §1
[8] = tested on: KM12; assay: Growth inhibition of human KM12 cells after 48 hrs by sulforhodamine B assay; settings: KM12, 48 h; method in brief: as §1
[9] = tested on: SR; assay: Growth inhibition of human SR cells after 48 hrs by sulforhodamine B assay
Method in brief: (§2)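 Run in the NCI 60-human-tumour-cell-line panel, tested over a 5-log dose range. Dose–response curves gave three values per cell line, each as a log10 molar concentration: GI50 (50% inhibition of net cell growth), TGI (total inhibition of net growth) and LC50 (50% net cell death). The mean graph midpoint is the arithmetic mean over all lines, with insensitive lines entered at the highest concentration tested.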

[10] = tested on: SK-MEL-2; assay: Growth inhibition of human SK-MEL-2 cells after 48 hrs by sulforhodamine B assay; settings: SK-MEL-2, 48 h; method in brief: as §1
[11] = tested on: HOP-92; assay: Growth inhibition of human HOP92 cells after 48 hrs by sulforhodamine B assay; settings: HOP-92, 48 h; method in brief: as §1
[12] = tested on: NCI-H23; assay: Growth inhibition of human NCI-H23 cells after 48 hrs by sulforhodamine B assay; settings: NCI-H23, 48 h; method in brief: as §1
[13] = tested on: OVCAR-3; assay: Growth inhibition of human OVCAR-3 cells after 48 hrs by sulforhodamine B assay; settings: OVCAR-3, 48 h; method in brief: as §1
[14] = tested on: SK-OV-3; assay: Growth inhibition of human SKOV3 cells after 48 hrs by sulforhodamine B assay; settings: SK-OV-3, 48 h; method in brief: as §1
[15] = tested on: UACC-257; assay: Growth inhibition of human UACC257 cells after 48 hrs by sulforhodamine B assay; settings: UACC-257, 48 h; method in brief: as §2
[16] = tested on: ACHN; assay: Growth inhibition of human ACHN cells after 48 hrs by sulforhodamine B assay
[17] = tested on: UACC-62; assay: Growth inhibition of human UACC62 cells after 48 hrs by sulforhodamine B assay; settings: UACC-62, 48 h; method in brief: as §2
[18] = tested on: T47D; assay: Growth inhibition of human T47D cells after 48 hrs by sulforhodamine B assay; method in brief: as §2
[19] = tested on: MCF7; assay: Growth inhibition of human MCF7 cells after 48 hrs by sulforhodamine B assay; settings: MCF7, 48 h; method in brief: as §1
[20] = tested on: EKVX; assay: Growth inhibition of human EKVX cells after 48 hrs by sulforhodamine B assay; method in brief: as §1
[21] = tested on: HOP-62; assay: Growth inhibition of human HOP62 cells after 48 hrs by sulforhodamine B assay; settings: HOP-62, 48 h; method in brief: as §1
[22] = Growth inhibition of human […] cells after 48 hrs by sulforhodamine B assay; method in brief: as §1
[23] = tested on: HCT-15; assay: Growth inhibition of human HCT15 cells after 48 hrs by sulforhodamine B assay; settings: HCT-15, 48 h; method in brief: as §1
[24] = tested on: SF-539; assay: Growth inhibition of human SF539 cells after 48 hrs by sulforhodamine B assay; settings: SF-539, 48 h; method in brief: as §1
[25] = tested on: UO-31; assay: Growth inhibition of human UO31 cells after 48 hrs by sulforhodamine B assay; settings: UO-31, 48 h; method in brief: as §2
[26] = tested on: HL-60(TB); assay: Growth inhibition of human HL-60(TB) cells after 48 hrs by sulforhodamine B assay; settings: HL-60, 48 h
Method in brief: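 Tested only on compounds active in a three-line prescreen, in the NCI 60-human-tumour-cell-line panel over a 5-log dose range. Values come from dose–response curves as log10 molar GI50, the concentration inhibiting 50% net cell growth. Log10 TGI (total growth inhibition) and log10 LC50 (50% net cell death) were derived too. Mean graph midpoints include insensitive lines at the highest concentration tested.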

[27] = tested on: SNB-19; assay: Growth inhibition of human SNB19 cells after 48 hrs by sulforhodamine B assay; settings: SNB-19, 48 h; method in brief: as §2
[28] = read-out: pLC50 (the source's name) (converted)

Q: Which growth at 100 µM [1] does the source give for `COc1cc(CNc2nc3cc(N)cc(N)c3nc2-c2ccccc2)cc(OC)c1` here?
A: Its growth at 100 µM is -28%.

Q: And the GI50 [2]?
A: Its GI50 is 9.77 µM.

Q: What about the CC50 [2, 28] of the same compound?
A: The CC50 was greater than 100 µM.

Q: What about the TGI ([2]; read-out: pTGI (converted)) of the same compound?
A: Its TGI is greater than 100 µM.

Q: What about the GI50 [3] of the same compound?
A: The GI50 was 91.2 µM.

Q: What about the CC50 [3, 28] of the same compound?
A: Its CC50 is greater than 100 µM.

Q: And the TGI ([3]; read-out: pTGI (converted))?
A: Its TGI is greater than 100 µM.

Q: What about the GI50 [4] of the same compound?
A: The GI50 was 10.5 µM.

Q: What about the LC50 (50% net cell kill) [4] of the same compound?
A: Its LC50 (50% net cell kill) is greater than 100 µM.

Q: And the TGI ([4]; read-out: pTGI (converted))?
A: The TGI was greater than 100 µM.

Q: What about the GI50 [5] of the same compound?
A: The GI50 was 1.74 µM.

Q: What about the LC50 [5] of the same compound?
A: Its LC50 is greater than 100 µM.

Q: And the TGI ([5]; read-out: pTGI (converted))?
A: The TGI was 5.62 µM.

Q: And the GI50 [6]?
A: Its GI50 is 4.9 µM.

Q: And the CC50 [6, 28]?
A: The CC50 was greater than 100 µM.

Q: And the TGI ([6]; read-out: pTGI (converted))?
A: Its TGI is 33.9 µM.

Q: What about the GI50 [7] of the same compound?
A: Its GI50 is 8.13 µM.

Q: What about the LC50 [7] of the same compound?
A: Its LC50 is greater than 100 µM.

Q: And the TGI ([7]; read-out: pTGI (converted))?
A: Its TGI is 44.7 µM.

Q: What about the GI50 [8] of the same compound?
A: The GI50 was 4.27 µM.

Q: What about the LC50 (50% net cell kill) [8] of the same compound?
A: Its LC50 (50% net cell kill) is greater than 100 µM.

Q: What about the TGI ([8]; read-out: pTGI (converted)) of the same compound?
A: The TGI was 74.1 µM.

Q: What about the GI50 [9] of the same compound?
A: The GI50 was 3.8 µM.

Q: What about the LC50 (concentration giving 50% net cell death) [9] of the same compound?
A: The LC50 (concentration giving 50% net cell death) was greater than 100 µM.

Q: What about the TGI ([9]; read-out: pTGI (converted)) of the same compound?
A: Its TGI is greater than 100 µM.

Q: What about the GI50 [10] of the same compound?
A: Its GI50 is 7.76 µM.

Q: What about the CC50 [10, 28] of the same compound?
A: Its CC50 is greater than 100 µM.

Q: And the TGI ([10]; read-out: pTGI (converted))?
A: The TGI was 40.7 µM.

Q: What about the GI50 [11] of the same compound?
A: The GI50 was 1.15 µM.

Q: And the LC50 (50% net cell death) [11]?
A: The LC50 (50% net cell death) was 9.55 µM.

Q: And the TGI ([11]; read-out: pTGI (converted))?
A: Its TGI is 3.31 µM.

Q: What about the GI50 [12] of the same compound?
A: Its GI50 is 16.2 µM.

Q: And the LC50 (50% net cell kill concentration) [12]?
A: Its LC50 (50% net cell kill concentration) is greater than 100 µM.

Q: What about the TGI ([12]; read-out: pTGI (converted)) of the same compound?
A: Its TGI is greater than 100 µM.

Q: And the GI50 [13]?
A: Its GI50 is 1.86 µM.

Q: What about the CC50 [13, 28] of the same compound?
A: Its CC50 is greater than 100 µM.

Q: And the TGI ([13]; read-out: pTGI (converted))?
A: Its TGI is 4.57 µM.

Q: What about the GI50 [14] of the same compound?
A: The GI50 was 15.1 µM.

Q: What about the CC50 [14, 28] of the same compound?
A: The CC50 was greater than 100 µM.

Q: What about the TGI ([14]; read-out: pTGI (converted)) of the same compound?
A: Its TGI is 53.7 µM.

Q: What about the GI50 [15] of the same compound?
A: The GI50 was 25.7 µM.

Q: And the CC50 [15, 28]?
A: The CC50 was greater than 100 µM.

Q: And the TGI ([15]; read-out: pTGI (converted))?
A: Its TGI is greater than 100 µM.

Q: What about the GI50 [16] of the same compound?
A: The GI50 was 9.33 µM.

Q: And the CC50 [16, 28]?
A: The CC50 was greater than 100 µM.

Q: And the TGI ([16]; read-out: pTGI (converted))?
A: Its TGI is 47.9 µM.

Q: And the GI50 [17]?
A: The GI50 was 5.37 µM.

Q: And the CC50 [17, 28]?
A: The CC50 was greater than 100 µM.

Q: And the TGI ([17]; read-out: pTGI (converted))?
A: The TGI was 30.9 µM.

Q: And the GI50 [18]?
A: Its GI50 is 1.66 µM.

Q: What about the CC50 [18, 28] of the same compound?
A: The CC50 was greater than 100 µM.

Q: What about the TGI ([18]; read-out: pTGI (converted)) of the same compound?
A: Its TGI is 4.57 µM.

Q: What about the GI50 [19] of the same compound?
A: Its GI50 is 8.32 µM.

Q: And the CC50 [19, 28]?
A: The CC50 was greater than 100 µM.

Q: What about the TGI ([19]; read-out: pTGI (converted)) of the same compound?
A: Its TGI is greater than 100 µM.

Q: What about the GI50 [20] of the same compound?
A: Its GI50 is 2.82 µM.

Q: And the LC50 (50% net cell kill) [20]?
A: Its LC50 (50% net cell kill) is greater than 100 µM.

Q: And the TGI ([20]; read-out: pTGI (converted))?
A: The TGI was 8.91 µM.

Q: And the GI50 [21]?
A: Its GI50 is 13.5 µM.

Q: And the LC50 [21]?
A: The LC50 was 72.4 µM.

Q: What about the TGI ([21]; read-out: pTGI (converted)) of the same compound?
A: The TGI was 31.6 µM.

Q: And the GI50 [22]?
A: Its GI50 is 2.19 µM.

Q: And the LC50 [22]?
A: Its LC50 is greater than 100 µM.

Q: What about the TGI ([22]; read-out: pTGI (converted)) of the same compound?
A: Its TGI is 6.17 µM.

Q: What about the GI50 [23] of the same compound?
A: The GI50 was 19.5 µM.

Q: And the GI50 [24]?
A: Its GI50 is 5.25 µM.

Q: And the LC50 [24]?
A: Its LC50 is 77.6 µM.

Q: And the TGI ([24]; read-out: pTGI (converted))?
A: Its TGI is 21.4 µM.

Q: What about the GI50 [25] of the same compound?
A: Its GI50 is 4.07 µM.

Q: And the CC50 [25, 28]?
A: Its CC50 is greater than 100 µM.

Q: What about the TGI ([25]; read-out: pTGI (converted)) of the same compound?
A: The TGI was greater than 100 µM.

Q: What about the GI50 [26] of the same compound?
A: Its GI50 is 3.8 µM.

Q: And the LC50 [26]?
A: The LC50 was greater than 100 µM.

Q: What about the TGI ([26]; read-out: pTGI (converted)) of the same compound?
A: The TGI was greater than 100 µM.

Q: What about the GI50 [27] of the same compound?
A: The GI50 was 23.4 µM.

Q: What about the LC50 [27] of the same compound?
A: Its LC50 is greater than 100 µM.

Q: What about the TGI ([27]; read-out: pTGI (converted)) of the same compound?
A: The TGI was greater than 100 µM.
